Measured values as given in ChEMBL document CHEMBL1151261, “Antineoplastic agents. 509: synthesis of fluorcombstatin phosphate and related 3-halostilbenes(1)” (J Nat Prod, 2005).
Values after ≈ are worked out from the molar mass of the structure shown. Active and inactive are the calls of the source. No cut-off for these calls is given here.

Legend:
[1] = system: HUVEC; assay: Induction of microtubule depolymerization in HUVEC at 10 uM after 30 mins; type: functional, cell-based; details: Homo sapiens
Procedure, shortened: (§1)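 Primary HUVECs from umbilical cords grown in M199 with 20% human serum, CD31-authenticated. About 3×10^4 cells on gelatin-coated coverslips, 24 h at 37 °C, then compound from DMSO for 30 min to 4 h, in duplicate. Cells methanol-fixed, stained with anti-α-tubulin and TRITC secondary plus Hoechst, imaged by confocal microscopy and scored for microtubule damage.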

[2] = system: Neisseria gonorrhoeae; assay: Antimicrobial activity against Neisseria gonorrhoeae ATCC 49226 after 24 hrs by broth microdilution assay; type: functional; details: ATCC 49226, 24 h
Procedure, shortened: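 Neisseria tested by NCCLS broth microdilution in gonococcal typing broth. Final inoculum about 5×10^5 CFU/mL; 2-fold compound dilutions from DMSO; DMSO turbidity control; 37 °C with 5% CO₂ without agitation, 24 h. MIC = lowest concentration with no visible growth.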

[3] = system: DU-145; assay: Cytotoxicity against human DU145 cells after 48 hrs by sulforhodamine B assay; type: functional; details: DU-145, 48 h
Procedure, shortened: (§2)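 Human tumor lines exposed to compound for 48 h, then fixed with trichloroacetic acid and stained with sulforhodamine B (NCI standard protocol); optical density read on a microplate reader. GI50 is the concentration giving a 50% reduction in net protein increase, calculated from optical density data.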

[4] = system: Stenotrophomonas maltophilia; assay: Antimicrobial activity against Stenotrophomonas maltophilia ATCC 13637 at 64 ug/mL after 24 hrs by broth microdilution assay; type: functional, organism-based
Procedure, shortened: (§3)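 NCCLS bacterial broth microdilution (M7-A5). Overnight colonies diluted to about 5×10^5 CFU/mL final; 2-fold compound dilutions (DMSO stock) in cation-adjusted Mueller Hinton II broth; DMSO turbidity control; 35 °C without agitation, 24 h. MIC = lowest concentration with optically clear wells.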

[5] = system: Cryptococcus neoformans; assay: Antimicrobial activity against Cryptococcus neoformans ATCC 90112 after 72 hrs by broth microdilution assay; type: functional; details: ATCC 90112, 72 h
Procedure, shortened: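 Yeast NCCLS broth microdilution (M27-A). Inoculum 0.5 to 2.5×10^3 CFU/mL; 2-fold dilutions in 0.165 M MOPS-buffered RPMI 1640, pH 7.0; compound from DMSO, DMSO-only turbidity control; 35 °C without agitation; read at 72 h (Cryptococcus). MIC = lowest concentration giving no visible growth.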

[6] = system: HUVEC; assay: Reduction of junction numbers in HUVEC at 0.01 ug/mL; type: functional, cell-based; details: Homo sapiens
Procedure, shortened: (§4)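 Matrigel cord formation (NCI DTP protocol). Commercial HUVECs in EGM-2; Matrigel polymerized 15 min at RT then 30 min at 37 °C; 100 μL of 2×10^5 cells/mL plus compound solution; 24 h incubation. Imaged by inverted microscope; cord length and junction number compared with untreated controls.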

[7] = system: P388; assay: Cytotoxicity against mouse P388 cells after 48 hrs by Coulter particle counting; details: P388, 48 h, read-out: ED50 (the source's name)
[8] = system: NCI-H460; assay: Cytotoxicity against human NCI-H460 cells after 48 hrs by sulforhodamine B assay; type: functional; details: NCI-H460, 48 h; procedure, shortened: as §2
[9] = system: BXPC-3; assay: Cytotoxicity against human BxPC3 cells after 48 hrs by sulforhodamine B assay; type: functional; details: BXPC-3, 48 h; procedure, shortened: as §2
[10] = system: MCF7; assay: Cytotoxicity against human MCF7 cells after 48 hrs by sulforhodamine B assay; type: functional; details: MCF7, 48 h; procedure, shortened: as §2
[11] = system: Streptococcus pneumoniae; assay: Antimicrobial activity against Streptococcus pneumoniae ATCC 6303 after 24 hrs by broth microdilution assay; type: functional; details: ATCC 6303, 24 h
Procedure, shortened: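 Streptococcus tested by NCCLS broth microdilution in cation-adjusted MHII broth with 3% lysed horse blood. Final inoculum about 5×10^5 CFU/mL; 2-fold compound dilutions from DMSO; DMSO turbidity control; 35 °C without agitation, 24 h. MIC = lowest concentration with no visible growth.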

[12] = system: HUVEC; assay: Induction of microtubule damage in HUVEC at 1 uM after 4 hrs; type: functional, cell-based; details: Homo sapiens; procedure, shortened: as §1
[13] = system: Enterobacter cloacae; assay: Antimicrobial activity against Enterobacter cloacae ATCC 13047 at 64 ug/mL after 24 hrs by broth microdilution assay; type: functional, organism-based; procedure, shortened: as §3
[14] = system: Micrococcus luteus; assay: Antimicrobial activity against Micrococcus luteus Presque Isle 456 after 24 hrs by broth microdilution assay; type: functional; procedure, shortened: as §3
[15] = system: SF-268; assay: Cytotoxicity against human SF268 cells after 48 hrs by sulforhodamine B assay; type: functional; details: SF-268, 48 h; procedure, shortened: as §2
[16] = system: HUVEC; assay: Reduction of cord length in HUVEC at 0.001 ug/mL; type: functional, cell-based; details: Homo sapiens; procedure, shortened: as §4
[17] = system: Enterococcus faecalis; assay: Antimicrobial activity against Enterococcus faecalis ATCC 29212 at 64 ug/mL after 24 hrs by broth microdilution assay; type: functional, organism-based; procedure, shortened: as §3
[18] = system: Staphylococcus aureus; assay: Antimicrobial activity against Staphylococcus aureus ATCC 29213 at 64 ug/mL after 24 hrs by broth microdilution assay; type: functional, organism-based; procedure, shortened: as §3
[19] = system: HUVEC; assay: Induction of microtubule damage in HUVEC at 1 uM after 1 hr; type: functional, cell-based; details: Homo sapiens; procedure, shortened: as §1
[20] = system: Escherichia coli; assay: Antimicrobial activity against Escherichia coli ATCC 25922 at 64 ug/mL after 24 hrs by broth microdilution assay; type: functional, organism-based; procedure, shortened: as §3
[21] = system: HUVEC; assay: Induction of microtubule depolymerization in HUVEC at 10 uM after 1 hr; type: functional, cell-based; details: Homo sapiens; procedure, shortened: as §1
[22] = system: HUVEC; assay: Reduction of junction numbers in HUVEC at 0.001 ug/mL; type: functional, cell-based; details: Homo sapiens; procedure, shortened: as §4
[23] = system: HUVEC; assay: Induction of microtubule depolymerization in HUVEC at 10 uM after 2 hrs; type: functional, cell-based; details: Homo sapiens; procedure, shortened: as §1
[24] = system: KM-20L2; assay: Cytotoxicity against human KM20L2 cells after 48 hrs by sulforhodamine B assay; type: functional; details: KM-20L2, 48 h; procedure, shortened: as §2
[25] = system: HUVEC; assay: Induction of microtubule damage in HUVEC at 1 uM after 30 mins; type: functional, cell-based; details: Homo sapiens; procedure, shortened: as §1
[26] = Displacement of [3H]colchicine from tubulin
Procedure, shortened: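 [3H]colchicine binding with 1.0 μM tubulin, 5.0 μM [3H]colchicine and inhibitor at 1.0 μM.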

[27] = system: HUVEC; assay: Induction of microtubule damage in HUVEC at 1 uM after 2 hrs; type: functional, cell-based; details: Homo sapiens; procedure, shortened: as §1
[28] = system: HUVEC; assay: Reduction of cord length in HUVEC at 0.01 ug/mL; type: functional, cell-based; details: Homo sapiens; procedure, shortened: as §4
[29] = Cytotoxicity against HUVEC; type: cell-based; details: human, HUVEC cells; read-out: ED50 (the source's name)
Procedure, shortened: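 Commercial HUVECs grown in EGM-2 medium. Growth measured by the sulforhodamine B assay: 48 h exposure, TCA fixation, SRB stain, optical density read. ED50 = concentration giving 50% inhibition, taken from plotted data.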

[30] = system: Candida albicans; assay: Antimicrobial activity against Candida albicans ATCC 90028 at 64 ug/mL after 48 hrs by broth microdilution assay; type: functional, organism-based
Procedure, shortened: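 Yeast NCCLS broth microdilution (M27-A). Inoculum 0.5 to 2.5×10^3 CFU/mL; 2-fold dilutions in 0.165 M MOPS-buffered RPMI 1640, pH 7.0; compound from DMSO, DMSO-only turbidity control; 35 °C without agitation; read at 48 h (Candida). MIC = lowest concentration giving no visible growth.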

[31] = system: HUVEC; assay: Induction of microtubule depolymerization in HUVEC at 10 uM after 4 hrs; type: functional, cell-based; details: Homo sapiens; procedure, shortened: as §1
[32] = Inhibition of tubulin polymerization
Procedure, shortened: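 Turbidimetry at 350 nm. Compound at varying concentrations preincubated with 10 μM (1.0 mg/mL) purified tubulin, chilled on ice, then 0.4 mM GTP added and polymerization followed at 30 °C. Extent of polymerization at 20 min measured.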

[33] = system: Staphylococcus aureus; assay: Antimicrobial activity against Staphylococcus aureus ATCC 29213 after 24 hrs by broth microdilution assay; type: functional; details: ATCC 29213, 24 h; procedure, shortened: as §3
[34] = system: HUVEC; assay: Induction of microtubule depolymerization in HUVEC at 1 uM after 4 hrs; type: functional, cell-based; details: Homo sapiens
Procedure, shortened: (§5)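 Primary HUVECs from umbilical cords, grown in M199 with 20% human serum, were seeded (~3×10^4) on gelatin-coated coverslips and grown 24 h at 37 °C. Compound in DMSO was added (final 1, 10 or 100 μM), with duplicate plates. Cells were fixed in ice-cold methanol and immunostained for α-tubulin (TRITC secondary) and with Hoechst. Microtubule disruption was scored by confocal microscopy.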

[35] = system: HUVEC; assay: Induction of microtubule depolymerization in HUVEC at 1 uM after 2 hrs; type: functional, cell-based; details: Homo sapiens; procedure, shortened: as §5

Compound	Activity [1]	MIC [2]	GI50 [3]	Activity [4]	MIC [5]	EC50 [7]	GI50 [8]	GI50 [9]	GI50 [10]	MIC [11]	Activity [13]	MIC [14]	GI50 [15]	Activity [17]	Activity [18]	Activity [19]	Activity [20]	Activity [21]	GI50 [24]	Activity [30]	also measured
COc1ccc(/C=C\c2cc(F)c(OC)c(OC)c2)cc1O [FLUORCOMBSTATIN]	Active	32 µg/mL (≈ 105 µM)	0.0019 µg/mL (≈ 0.00624 µM)	inactive	64 µg/mL (≈ 210 µM)	< 0.002 µg/mL	< 0.0032 µg/mL	0.745 µg/mL (≈ 2.45 µM)	< 0.0027 µg/mL	64 µg/mL (≈ 210 µM)	inactive	32 µg/mL (≈ 105 µM)	< 0.0016 µg/mL	inactive	inactive	Active	inactive	Active	> 1 µg/mL	inactive	Activity [6]: Active; Activity [12]: Active; Activity [16]: Active; Activity [22]: Active; Activity [23]: Active; Activity [25]: Active; Activity [26]: 75%; Activity [27]: Active; Activity [28]: Active; CC50 [29]: 0.00025 µg/mL (≈ 0.000822 µM); Activity [31]: Active; IC50 [32]: 1500 nM
COc1ccc(/C=C/c2cc(F)c(OC)c(OC)c2)cc1O	–	8 µg/mL (≈ 26.3 µM)	0.18 µg/mL (≈ 0.591 µM)	inactive	64 µg/mL (≈ 210 µM)	0.253 µg/mL (≈ 0.831 µM)	0.18 µg/mL (≈ 0.591 µM)	2.2 µg/mL (≈ 7.23 µM)	0.051 µg/mL (≈ 0.168 µM)	64 µg/mL (≈ 210 µM)	inactive	16 µg/mL (≈ 52.6 µM)	0.35 µg/mL (≈ 1.15 µM)	inactive	–	–	inactive	–	0.53 µg/mL (≈ 1.74 µM)	inactive	MIC [33]: 32 µg/mL (≈ 105 µM)
COc1ccc(/C=C\c2cc(Cl)c(OC)c(OC)c2)cc1O	Active	16 µg/mL (≈ 49.9 µM)	0.00025 µg/mL (≈ 0.000779 µM)	inactive	64 µg/mL (≈ 200 µM)	0.0024 µg/mL (≈ 0.00748 µM)	0.00026 µg/mL (≈ 0.000811 µM)	0.32 µg/mL (≈ 0.998 µM)	0.0026 µg/mL (≈ 0.00811 µM)	32 µg/mL (≈ 99.8 µM)	inactive	32 µg/mL (≈ 99.8 µM)	< 0.0009 µg/mL	inactive	inactive	Active	inactive	Active	0.27 µg/mL (≈ 0.842 µM)	inactive	Activity [34]: Active; Activity [35]: Active; Activity [23]: Active; Activity [25]: Active; Activity [26]: 85%; Activity [31]: Active; IC50 [32]: 1600 nM
